Laboratory results as given in ChEMBL document CHEMBL5608193, “Discovery of bivalent small molecule degraders of cyclin-dependent kinase 7 (CDK7)” (Eur J Med Chem, 2024).
pIC50: −log10 of the molar value. Activity calls are given as the source filed them. The rule behind the calls is not given here.

Columns and labels:
[1] = target: T1, von Hippel-Lindau disease tumor suppressor/Cyclin-dependent kinase 7 (Homo sapiens) (UniProt P50613+P40337); assay: PROTAC activity at CDK7/VHL in human Jurkat cells assessed as degradation of CDK7 at 0.1 uM measured after 16 hrs incubation by immunoblot analysis relative to control; type: cell-based
T1 sequence (P40337 whole entry, looked up): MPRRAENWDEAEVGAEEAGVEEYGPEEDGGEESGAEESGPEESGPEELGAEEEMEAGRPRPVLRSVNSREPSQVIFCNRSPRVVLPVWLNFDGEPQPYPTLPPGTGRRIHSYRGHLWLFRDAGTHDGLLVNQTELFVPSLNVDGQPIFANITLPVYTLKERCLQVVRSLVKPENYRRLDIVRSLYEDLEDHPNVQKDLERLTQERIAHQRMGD
T1 sequence (P50613 whole entry, looked up): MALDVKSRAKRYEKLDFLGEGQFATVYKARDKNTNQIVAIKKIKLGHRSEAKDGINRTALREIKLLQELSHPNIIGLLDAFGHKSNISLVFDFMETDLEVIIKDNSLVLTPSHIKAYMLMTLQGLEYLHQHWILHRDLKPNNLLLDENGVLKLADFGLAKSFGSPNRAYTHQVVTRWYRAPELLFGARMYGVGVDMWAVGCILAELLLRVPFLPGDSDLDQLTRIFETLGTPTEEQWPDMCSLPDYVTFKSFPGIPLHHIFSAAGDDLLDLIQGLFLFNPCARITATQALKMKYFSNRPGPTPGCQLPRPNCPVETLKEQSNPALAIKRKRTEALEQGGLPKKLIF
Summary of the method: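 Jurkat cells given VHL-recruiting compounds at 0.1 or 1 μM for 16 h. RIPA lysis, BCA normalization, 4–20% SDS-PAGE, nitrocellulose transfer. CDK7 (1:1000) and β-actin probed overnight at 4 °C, IRDye secondaries, Odyssey detection. Quantified against control, mean ± SEM from three independent biological replicates.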

Jurkat [2] = assay: Potency index, ratio of YKL-5-167 IC50 to test compound IC50 for antiproliferative activity against human Jurkat cells assessed as cell viability measured after 72 hrs by CellTiter-Glo assay; type: functional
[3] = target: T1, von Hippel-Lindau disease tumor suppressor/Cyclin-dependent kinase 7 (Homo sapiens); assay: PROTAC activity at CDK7/VHL in human OVCAR-3 cells assessed as degradation of CDK7 at 0.1 to 5 uM measured after 6 hrs incubation by immunoblot analysis; type: cell-based; settings: dose 0.1-5 µM
[4] = target: von Hippel-Lindau disease tumor suppressor/Cyclin-dependent kinase 5 (Homo sapiens) (UniProt Q00535+P40337); assay: PROTAC activity at CDK5/VHL in human Jurkat cells assessed as degradation of CDK7 measured at 10 to 500 nM after 6 hrs incubation by Western blotting analysis; type: cell-based; settings: dose 10-500 nM
Chain of von Hippel-Lindau disease tumor suppressor/Cyclin-dependent kinase 5 (Homo sapiens) (P40337 whole entry, looked up): as the sequence (P40337 whole entry, looked up) above
Chain of von Hippel-Lindau disease tumor suppressor/Cyclin-dependent kinase 5 (Homo sapiens) (Q00535 whole entry, looked up): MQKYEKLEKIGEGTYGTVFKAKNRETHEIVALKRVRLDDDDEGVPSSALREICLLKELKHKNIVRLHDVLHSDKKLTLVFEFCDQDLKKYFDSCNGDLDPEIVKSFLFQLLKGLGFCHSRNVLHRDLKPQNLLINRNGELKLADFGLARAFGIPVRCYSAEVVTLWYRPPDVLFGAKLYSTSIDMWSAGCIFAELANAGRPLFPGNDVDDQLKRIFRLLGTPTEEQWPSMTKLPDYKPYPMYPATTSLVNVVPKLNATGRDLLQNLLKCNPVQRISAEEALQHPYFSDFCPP

[5] = target: T1, von Hippel-Lindau disease tumor suppressor/Cyclin-dependent kinase 7 (Homo sapiens); assay: PROTAC activity at CDK7/VHL in human Jurkat cells assessed as degradation of CDK7 measured at 0.1 to 5 uM after 6 hrs incubation by Western blotting analysis; type: cell-based; settings: dose 0.1-5 µM
Summary of the method: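 Jurkat cells dosed across a concentration series up to 5 μM for 6 h. CDK7 immunoblot via RIPA lysis, 4–20% SDS-PAGE, IRDye secondaries. Quantified as mean ± SEM from three independent biological replicates.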

[6] = target: von Hippel-Lindau disease tumor suppressor/Cyclin-dependent kinase 4 (Homo sapiens) (UniProt P11802+P40337); assay: PROTAC activity at CDK4/VHL in human Jurkat cells assessed as degradation of CDK7 measured at 10 to 500 nM after 6 hrs incubation by Western blotting analysis; type: cell-based; settings: dose 10-500 nM
Chain of von Hippel-Lindau disease tumor suppressor/Cyclin-dependent kinase 4 (Homo sapiens) (P11802 2-303 limits assumed): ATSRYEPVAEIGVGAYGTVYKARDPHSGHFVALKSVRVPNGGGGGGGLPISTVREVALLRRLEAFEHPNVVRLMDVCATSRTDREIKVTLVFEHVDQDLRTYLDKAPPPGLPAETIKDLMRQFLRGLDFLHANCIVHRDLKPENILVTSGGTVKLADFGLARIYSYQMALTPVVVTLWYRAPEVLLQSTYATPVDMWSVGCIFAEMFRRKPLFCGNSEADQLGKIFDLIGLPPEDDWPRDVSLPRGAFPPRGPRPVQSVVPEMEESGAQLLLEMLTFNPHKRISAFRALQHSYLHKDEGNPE
Chain of von Hippel-Lindau disease tumor suppressor/Cyclin-dependent kinase 4 (Homo sapiens) (P40337 whole entry partner): as the sequence (P40337 whole entry, looked up) above

[7] = target: T1, von Hippel-Lindau disease tumor suppressor/Cyclin-dependent kinase 7 (Homo sapiens); assay: PROTAC activity at CDK7/VHL in human Jurkat cells assessed as degradation of CDK7 in presence of 0.5 uM MG132 at 0.1 uM measured after 6 hrs incubation by immunoblot analysis; type: cell-based
Summary of the method: (§1)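 Jurkat cells pretreated 2 h with MG132, MLN-4924, YKL-5–167 or a VHL ligand, then given degrader for 6 h. CDK7 immunoblotted: RIPA lysis, SDS-PAGE, anti-CDK7 1:1000, IRDye secondaries.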

[8] = target: von Hippel-Lindau disease tumor suppressor/Cyclin-dependent kinase 2 (Homo sapiens) (UniProt P24941+P40337); assay: PROTAC activity at CDK2/VHL in human Jurkat cells assessed as degradation of CDK7 measured at 10 to 500 nM after 6 hrs incubation by Western blotting analysis; type: cell-based; settings: dose 10-500 nM
[9] = Tmax in male CD1 mouse at 10 mg/kg, IP measured upto 24 hrs by LC-MS/MS-39 analysis; type: ADME, organism-based; settings: in vivo
Summary of the method: (§2)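 Male CD1 mice, n=3, one 10 mg/kg intraperitoneal dose. Blood sampled at 0, 0.25, 0.5, 1, 2, 4, 6, 8 and 24 h. Kept on wet ice and spun to plasma (2000 g, 5 min, 4 °C) within 15 min, stored at about −70 °C. Protein precipitation with acetonitrile, then LC-MS/MS. Values are mean ± SD of three mice.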

MOLT-4 = assay: Antiproliferative activity against human MOLT-4 cells assessed as cell viability measured after 72 hrs by CellTiter-Glo assay; type: functional, cell-based; settings: MOLT-4, 72 h
Summary of the method: (§3)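 Cells grown in RPMI 1640 with 10% heat-inactivated FBS and penicillin/streptomycin at 37 °C, 5% CO2, mycoplasma-negative. Seeded at 10^4/ml. Compounds dispensed digitally from 10 mM or 1 mM DMSO stocks, DMSO equalized, triplicate wells. After 72 h, CellTiter-Glo added for 10–15 min at room temperature and luminescence read.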

OVCAR-3 = assay: Antiproliferative activity against human OVCAR-3 cells assessed as cell viability measured after 72 hrs by CellTiter-Glo assay; type: functional, cell-based; settings: OVCAR-3, 72 h; summary of the method: as §3
[10] = target: T1, von Hippel-Lindau disease tumor suppressor/Cyclin-dependent kinase 7 (Homo sapiens); assay: PROTAC activity at CDK7/VHL in human Jurkat cells assessed as degradation of CDK7 measured after 6 hrs incubation by immunoblot analysis; type: cell-based; settings: dose 10-5000 nM
[11] = Observed clearance in male CD1 mouse at 10 mg/kg, IP measured upto 24 hrs by LC-MS/MS-39 analysis; type: ADME, organism-based; settings: in vivo; summary of the method: as §2
[12] = target: T1, von Hippel-Lindau disease tumor suppressor/Cyclin-dependent kinase 7 (Homo sapiens); assay: PROTAC activity at CDK7/VHL in human Jurkat cells assessed as degradation of MAT1 measured at 0.1 to 5 uM after 6 hrs incubation by Western blotting analysis; type: cell-based; settings: dose 0.1-5 µM
Summary of the method: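 Jurkat and OVCAR3 cells treated 6 h across a concentration series. Blots probed for CDK7, MAT1 (1:1000) and Cyclin H (1:1000) overnight at 4 °C, with β-actin control and IRDye secondaries.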

[13] = target: T1, von Hippel-Lindau disease tumor suppressor/Cyclin-dependent kinase 7 (Homo sapiens); assay: PROTAC activity at CDK7/VHL in human MOLT-4 cells assessed as degradation of CDK7 at 0.1 to 5 uM measured after 6 hrs incubation by immunoblot analysis; type: cell-based; settings: dose 0.1-5 µM
CDK7/Cyclin H/MNAT1 = CDK7/Cyclin H/MNAT1 (Homo sapiens, UniProt P50613); assay: Inhibition of CDK7/CycH/MNAT1 (unknown origin) assessed as change in TR-FRET ratio using Cdk7/9tide as substrate and ATP by in vitro Adapta Eu kinase assay; type: protein-complex assay
Chain of CDK7/Cyclin H/MNAT1 (P51946 whole entry): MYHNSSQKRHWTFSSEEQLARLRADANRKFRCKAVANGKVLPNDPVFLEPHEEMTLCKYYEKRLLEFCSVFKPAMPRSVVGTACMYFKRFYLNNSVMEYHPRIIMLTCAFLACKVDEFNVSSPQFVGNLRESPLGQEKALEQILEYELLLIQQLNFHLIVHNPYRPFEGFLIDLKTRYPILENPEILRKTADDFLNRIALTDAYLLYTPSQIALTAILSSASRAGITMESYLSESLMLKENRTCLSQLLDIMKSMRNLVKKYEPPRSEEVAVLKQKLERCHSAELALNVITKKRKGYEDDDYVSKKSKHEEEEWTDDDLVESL
Chain of CDK7/Cyclin H/MNAT1 (P50613 whole entry): as the sequence (P50613 whole entry, looked up) above
Chain of CDK7/Cyclin H/MNAT1 (P51948 whole entry, further chain): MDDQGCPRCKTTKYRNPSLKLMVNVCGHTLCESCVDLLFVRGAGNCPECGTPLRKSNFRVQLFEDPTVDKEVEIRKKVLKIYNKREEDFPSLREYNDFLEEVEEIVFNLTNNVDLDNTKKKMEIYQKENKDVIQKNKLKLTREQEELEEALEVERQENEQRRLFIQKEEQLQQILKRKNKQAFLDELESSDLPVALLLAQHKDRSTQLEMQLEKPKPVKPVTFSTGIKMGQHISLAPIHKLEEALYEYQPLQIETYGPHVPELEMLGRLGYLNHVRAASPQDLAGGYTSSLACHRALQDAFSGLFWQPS
Summary of the method: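 Adapta Eu kinase assay run at ThermoFisher on CDK7/Cyclin H/MNAT1 with ATP at Km.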

[14] = target: T1, von Hippel-Lindau disease tumor suppressor/Cyclin-dependent kinase 7 (Homo sapiens); assay: PROTAC activity at CDK7/VHL in human Jurkat cells assessed as degradation of CDK7 in presence of 10 uM YKL-5-167 at 0.1 uM measured after 6 hrs incubation by immunoblot analysis; type: cell-based; summary of the method: as §1
[15] = Half life in male CD1 mouse at 3 mg/kg, IV measured upto 24 hrs by LC-MS/MS-39 analysis; type: ADME, organism-based; settings: in vivo
Summary of the method: (§4)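 Three male CD1 mice given a single 3 mg/kg intravenous dose. Plasma prepared on ice by centrifugation (2000 g, 5 min, 4 °C) within 15 min, held at about −70 °C. Acetonitrile precipitation, then LC-MS/MS quantitation. Mean ± SD, n=3.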

SU-DHL-5 = assay: Antiproliferative activity against human SU-DHL-5 cells assessed as cell viability measured after 72 hrs by CellTiter-Glo assay; type: functional, cell-based; settings: SU-DHL-5, 72 h; summary of the method: as §3
Jurkat [16] = assay: Antiproliferative activity against human Jurkat cells assessed as cell viability measured after 72 hrs by CellTiter-Glo assay; type: functional, cell-based; summary of the method: as §3
[17] = target: T1, von Hippel-Lindau disease tumor suppressor/Cyclin-dependent kinase 7 (Homo sapiens); assay: PROTAC activity at CDK7/VHL in human A549 cells assessed as degradation of CDK7 measured at 0.1 to 5 uM measured after 6 hrs incubation by immunoblot analysis; type: cell-based; settings: dose 0.1-5 µM
[18] = Observed clearance in male CD1 mouse at 3 mg/kg, IV measured upto 24 hrs by LC-MS/MS-39 analysis; type: ADME, organism-based; settings: in vivo; summary of the method: as §4
[19] = target: T1, von Hippel-Lindau disease tumor suppressor/Cyclin-dependent kinase 7 (Homo sapiens); assay: PROTAC activity at CDK7/VHL in human Jurkat cells assessed as degradation of CDK7 in presence of 10 uM (S,R,S)-AHPC-me at 0.1 uM measured after 6 hrs incubation by immunoblot analysis; type: cell-based; summary of the method: as §1

What does the source list for `Cc1ncsc1-c1ccc([C@H](C)NC(=O)[C@@H]2C[C@@H](O)CN2C(=O)[C@@H](NC(=O)CCCC#Cc2ccc(C(=O)Nc3n[nH]c4c3CN(C(=O)N[C@H](CN(C)C)c3ccccc3)C4(C)C)cc2)C(C)(C)C)cc1`?
Activity [1]: 95%; Ratio (Jurkat [2]): 7; Activity [3]: Dose-Dependent Effect; Activity [4]: inactive; Activity [5]: Active; Activity [6]: inactive; Activity [7]: inactive; Activity [8]: inactive; Tmax [9]: 1 h; pIC50 (MOLT-4): 7.05; pIC50 (OVCAR-3): 6.11; Efficacy [10]: Dose-Dependent Effect; CL/F [11]: 8.7 mL/min/kg; Activity [12]: Active; Activity [13]: Dose-Dependent Effect; pIC50 (CDK7/Cyclin H/MNAT1): 7.70; Activity [14]: inactive; t1/2 [15]: 3.76 h; pIC50 (SU-DHL-5): 7.28; pIC50 (Jurkat [16]): 6.80; Activity [17]: Dose-Dependent Effect; clearance [18]: 8.3 mL/min/kg; Activity [19]: inactive
